ChEMBL document CHEMBL5058577, “EUbOPEN Chemogenomics Library 2 (Multiplex)” (2022)

Test system: Fibroblast
Experiment: Multiplex assay against human fibroblast
Assay type: toxicity, cell-based
In short: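 Compound was added to live cells that had been stained at seeding with Hoechst33342, BioTracker Green Microtubule Cytoskeleton Dye, MitoTracker Red and Annexin V Alexa Fluor 680, and imaging followed on a CQ1 microscope at 37°C and 5% CO2. CellPathfinder machine-learning gating divided cells into Hoechst high-intensity objects or normal cells, normal cells into healthy, pyknosed or fragmented nuclei, and pyknosed cells into mitotic or apoptotic. Tubulin, mitochondrial-mass and membrane-permeability phenotypes are per cents of healthy-nucleus cells.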

[1] = 12 h, 1 µM, compound concentration 1 uM, replicate 1
[2] = 12 h, 1 µM, compound concentration 1 uM, replicate 2
[3] = 12 h, 10 µM, compound concentration 10 uM, replicate 1
[4] = 12 h, 10 µM, compound concentration 10 uM, replicate 2
[5] = 24 h, 1 µM, compound concentration 1 uM, replicate 1
[6] = 24 h, 1 µM, compound concentration 1 uM, replicate 2
[7] = 24 h, 10 µM, compound concentration 10 uM, replicate 1
[8] = 24 h, 10 µM, compound concentration 10 uM, replicate 2
[9] = 48 h, 1 µM, compound concentration 1 uM, replicate 1
[10] = 48 h, 1 µM, compound concentration 1 uM, replicate 2
[11] = 48 h, 10 µM, compound concentration 10 uM, replicate 1
[12] = 48 h, 10 µM, compound concentration 10 uM, replicate 2

COc1ccc2c(c1)C(C(=O)N(Cc1ccc(N(C)C)cc1)c1ccc(C(C)C)cc1)CCC2.Cl (configuration not stated)
Population Apoptotic (%) [1]: 57%
Population Fragmented Nuclei (%) [1]: 15%
Population Healthy Nuclei (%) [1]: 72%
Population Hoechst High Intensity Objects (%) [1]: 1%
Population Membrane Permeable-Phenotype (%) [1]: 1%
Population Mitochondria Different-Phenotype (%) [1]: 7%
Population Mitotic Cells (%) [1]: 42%
Population Normal (%) [1]: 98%
Population Pyknosed Nuclei (%) [1]: 11%
Population Tubulin-Different-Phenotype (%) [1]: 22%
Total Cell Count [1]: 163
Population Apoptotic (%) [2]: 45%
Population Fragmented Nuclei (%) [2]: 20%
Population Healthy Nuclei (%) [2]: 55%
Population Hoechst High Intensity Objects (%) [2]: 5%
Population Membrane Permeable-Phenotype (%) [2]: 5%
Population Mitochondria Different-Phenotype (%) [2]: 15%
Population Mitotic Cells (%) [2]: 54%
Population Normal (%) [2]: 94%
Population Pyknosed Nuclei (%) [2]: 23%
Population Tubulin-Different-Phenotype (%) [2]: 57%
Total Cell Count [2]: 138
Population Apoptotic (%) [3]: 58%
Population Fragmented Nuclei (%) [3]: 17%
Population Healthy Nuclei (%) [3]: 69%
Population Hoechst High Intensity Objects (%) [3]: 1%
Population Membrane Permeable-Phenotype (%) [3]: 0%
Population Mitochondria Different-Phenotype (%) [3]: 12%
Population Mitotic Cells (%) [3]: 41%
Population Normal (%) [3]: 98%
Population Pyknosed Nuclei (%) [3]: 13%
Population Tubulin-Different-Phenotype (%) [3]: 67%
Total Cell Count [3]: 181
Population Apoptotic (%) [4]: 53%
Population Fragmented Nuclei (%) [4]: 38%
Population Healthy Nuclei (%) [4]: 51%
Population Hoechst High Intensity Objects (%) [4]: 2%
Population Membrane Permeable-Phenotype (%) [4]: 6%
Population Mitochondria Different-Phenotype (%) [4]: 14%
Population Mitotic Cells (%) [4]: 46%
Population Normal (%) [4]: 97%
Population Pyknosed Nuclei (%) [4]: 10%
Population Tubulin-Different-Phenotype (%) [4]: 77%
Total Cell Count [4]: 148
Population Apoptotic (%) [5]: 55%
Population Fragmented Nuclei (%) [5]: 11%
Population Healthy Nuclei (%) [5]: 77%
Population Hoechst High Intensity Objects (%) [5]: 1%
Population Membrane Permeable-Phenotype (%) [5]: 0%
Population Mitochondria Different-Phenotype (%) [5]: 5%
Population Mitotic Cells (%) [5]: 44%
Population Normal (%) [5]: 98%
Population Pyknosed Nuclei (%) [5]: 11%
Population Tubulin-Different-Phenotype (%) [5]: 25%
Total Cell Count [5]: 156
Population Fragmented Nuclei (%) [6]: 19%
Population Healthy Nuclei (%) [6]: 59%
Population Hoechst High Intensity Objects (%) [6]: 3%
Population Membrane Permeable-Phenotype (%) [6]: 2%
Population Mitochondria Different-Phenotype (%) [6]: 11%
Population Normal (%) [6]: 96%
Population Pyknosed Nuclei (%) [6]: 20%
Population Tubulin-Different-Phenotype (%) [6]: 41%
Total Cell Count [6]: 136
Population Apoptotic (%) [7]: 50%
Population Fragmented Nuclei (%) [7]: 17%
Population Healthy Nuclei (%) [7]: 72%
Population Hoechst High Intensity Objects (%) [7]: 3%
Population Membrane Permeable-Phenotype (%) [7]: 0%
Population Mitochondria Different-Phenotype (%) [7]: 15%
Population Mitotic Cells (%) [7]: 50%
Population Normal (%) [7]: 96%
Population Pyknosed Nuclei (%) [7]: 10%
Population Tubulin-Different-Phenotype (%) [7]: 63%
Total Cell Count [7]: 180
Population Apoptotic (%) [8]: 42%
Population Fragmented Nuclei (%) [8]: 39%
Population Healthy Nuclei (%) [8]: 55%
Population Hoechst High Intensity Objects (%) [8]: 2%
Population Membrane Permeable-Phenotype (%) [8]: 2%
Population Mitochondria Different-Phenotype (%) [8]: 12%
Population Mitotic Cells (%) [8]: 57%
Population Normal (%) [8]: 97%
Population Pyknosed Nuclei (%) [8]: 4%
Population Tubulin-Different-Phenotype (%) [8]: 85%
Total Cell Count [8]: 148
Population Apoptotic (%) [9]: 66%
Population Fragmented Nuclei (%) [9]: 17%
Population Healthy Nuclei (%) [9]: 75%
Population Hoechst High Intensity Objects (%) [9]: 1%
Population Membrane Permeable-Phenotype (%) [9]: 1%
Population Mitochondria Different-Phenotype (%) [9]: 3%
Population Mitotic Cells (%) [9]: 33%
Population Normal (%) [9]: 98%
Population Pyknosed Nuclei (%) [9]: 6%
Population Tubulin-Different-Phenotype (%) [9]: 27%
Total Cell Count [9]: 180
Population Apoptotic (%) [10]: 52%
Population Fragmented Nuclei (%) [10]: 26%
Population Healthy Nuclei (%) [10]: 61%
Population Membrane Permeable-Phenotype (%) [10]: 5%
Population Mitochondria Different-Phenotype (%) [10]: 13%
Population Mitotic Cells (%) [10]: 47%
Population Pyknosed Nuclei (%) [10]: 12%
Population Tubulin-Different-Phenotype (%) [10]: 46%
Total Cell Count [10]: 152
Population Apoptotic (%) [11]: 71%
Population Fragmented Nuclei (%) [11]: 21%
Population Healthy Nuclei (%) [11]: 71%
Population Hoechst High Intensity Objects (%) [11]: 4%
Population Membrane Permeable-Phenotype (%) [11]: 0%
Population Mitochondria Different-Phenotype (%) [11]: 8%
Population Mitotic Cells (%) [11]: 28%
Population Normal (%) [11]: 95%
Population Pyknosed Nuclei (%) [11]: 7%
Population Tubulin-Different-Phenotype (%) [11]: 71%
Total Cell Count [11]: 203
Population Apoptotic (%) [12]: 75%
Population Fragmented Nuclei (%) [12]: 45%
Population Healthy Nuclei (%) [12]: 52%
Population Hoechst High Intensity Objects (%) [12]: 0%
Population Membrane Permeable-Phenotype (%) [12]: 3%
Population Mitotic Cells (%) [12]: 25%
Population Normal (%) [12]: 99%
Population Pyknosed Nuclei (%) [12]: 2%
Population Tubulin-Different-Phenotype (%) [12]: 81%
Total Cell Count [12]: 174
